Published values from different studies.
Lines come from different studies, so protocols differ.
Concentration: 1 µM
MET Y1235D: Hepatocyte growth factor receptor (MET, Homo sapiens, UniProt P08581, Y1235D)
MET: Hepatocyte growth factor receptor (MET, Homo sapiens, UniProt P08581)
MET M1250T: Hepatocyte growth factor receptor (MET, Homo sapiens, UniProt P08581, M1250T)

CN(C(=O)c1ccccc1)c1cc(N(C)c2ccc3c(c2)CCc2ccc(C(=O)NCCN4CCOCC4)cc2C3=O)ccc1F  remaining binding (MET Y1235D; cell-free assay, competition with immobilised ligand): 85%
CC1CCCN1c1nccc(-c2cnn3ncccc23)n1 (stereo not shown)  remaining binding (MET; binding): 96%
CN(C)C(=O)Cn1cc(-c2nc(C3(c4ccc(-c5cnc(N)nc5)cc4)CC3)no2)cn1  remaining binding (MET M1250T; cell-free assay, competition with immobilised ligand): 100%
C[C@@H]1CCN(c2nccc(-c3cnn4ncccc34)n2)C1  remaining binding (MET Y1235D; binding): 79%
O=C(NCC1CCOCC1)c1n[nH]cc1NC(=O)c1c(F)cccc1F  remaining binding (MET Y1235D; binding, competition with immobilised ligand): 97%
O=C(c1ccc(Nc2nccc(-c3cc4ccccc4s3)n2)cc1)N1CCC(N2CCCC2)CC1  remaining binding (MET Y1235D; binding, competition with immobilised ligand): 85%
CN(C)c1nccc(-c2cnn3ncccc23)n1  remaining binding (MET Y1235D; binding): 90%
CC1=C(C#N)C(c2ccc3c(c2)c(NC(=O)c2ccccc2C)nn3C)C(C#N)=C(C)N1  remaining binding (MET; cell-free assay, competition with immobilised ligand): 24%
N[C@@H]1CCN(c2nccc(-c3cnn4ncccc34)n2)C1  remaining binding (MET M1250T; binding): 100%
O=C(c1ccc(Nc2ncc(Cl)c(-c3cc4ccccc4s3)n2)cc1)N1CCC(N2CCCC2)CC1  remaining binding (MET; binding, competition with immobilised ligand): 82%
CC(=O)N1CCC(c2ccc(C(=O)NC3=NCCN3)cc2C(F)(F)F)CC1  remaining binding (MET M1250T; cell-free assay, competition with immobilised ligand): 84%
COc1ccnn2ncc(-c3ccnc(N(C)C)n3)c12  remaining binding (MET; binding): 92%
CCN1CCN(Cc2ccc(C(=O)Nc3ccc(C)c(Oc4ccc5c(c4)CC(=O)N5)c3)cc2C(F)(F)F)CC1  remaining binding (MET; binding, competition with immobilised ligand): 100%
Cc1cnn2ncc(-c3ccnc(N(C)C)n3)c2c1  remaining binding (MET M1250T; binding): 61%
O=C(NCCCN1CCOCC1)c1ccc(Nc2nccc(-c3cc4ccccc4s3)n2)cc1  remaining binding (MET; binding, competition with immobilised ligand): 100%
COc1cnc(Nc2cccc(S(N)(=O)=O)c2)nc1N1CCN(c2ccccc2)CC1  remaining binding (MET Y1235D; binding, competition with immobilised ligand): 100%
FC(F)(F)c1ccc2c(c1)nc(-c1cccnc1)n2C1CC1  remaining binding (MET Y1235D; cell-free assay, competition with immobilised ligand): 100%
Nc1ncc2c(n1)-c1c([nH]c3ccc(C#CC4CC4)cc13)CCCC2  remaining binding (MET M1250T; binding, competition with immobilised ligand): 95%
CNC(=O)[C@@H]1CC[C@@H](n2c(-c3ccc4cnccc4c3)nc3ccc(C(=O)NCc4cccc(C(N)=O)c4)cc32)C1  remaining binding (MET M1250T; binding, competition with immobilised ligand): 100%
